Experiment [1] has as its target T1, Tyrosine-protein phosphatase non-receptor type 1 (Homo sapiens, UniProt P18031).
T1 sequence (P18031 whole entry): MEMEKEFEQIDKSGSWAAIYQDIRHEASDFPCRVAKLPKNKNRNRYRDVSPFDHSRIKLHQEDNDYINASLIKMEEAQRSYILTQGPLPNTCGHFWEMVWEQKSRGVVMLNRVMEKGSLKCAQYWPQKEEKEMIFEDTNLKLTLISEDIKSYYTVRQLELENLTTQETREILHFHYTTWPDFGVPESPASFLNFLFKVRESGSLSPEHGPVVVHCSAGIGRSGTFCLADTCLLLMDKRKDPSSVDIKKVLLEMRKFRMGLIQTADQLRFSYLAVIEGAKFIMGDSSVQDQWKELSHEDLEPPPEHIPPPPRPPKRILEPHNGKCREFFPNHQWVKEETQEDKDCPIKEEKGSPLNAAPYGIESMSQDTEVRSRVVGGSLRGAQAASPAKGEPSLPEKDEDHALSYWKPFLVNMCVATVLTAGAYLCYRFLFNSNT
The experiment is described as follows: Inhibition of PTP1B assessed as residual enzyme activity. The method, boiled down:
(§1)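 PTP-1B pre-incubated 10 min with compound, with or without 0.01% Triton X-100. Reaction: 10 mM pNPP in 50 mM HEPES pH 7.0 with 1 mM DTT and 2 mM EDTA, 30 min at 37 °C. Stopped with 0.1 N NaOH, p-nitrophenolate read at 410 nm (ε 1.78×10⁴ M⁻¹cm⁻¹). Single-concentration screen was the mean of three independent sets. Sodium orthovanadate served as standard.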

In experiment [2] the test system is Rattus norvegicus. The experiment is described as follows: Antihyperglycemic activity against sucrose-loaded Charles-Foster Wistar albino rat assessed as reduction in blood glucose at 100 mg/kg, po administered 30 mins before sucrose challenge relative to control. The class given is functional. Further details: scale not given: the % may be the effect or the level left. The method, boiled down: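 Male Charles Foster/Wistar rats, 160 ± 20 g, fasted 16 h, selected at 60e80 mg/dl glucose, groups of 5-6. Compound given orally at 100 mg/kg in 1.0% gum acacia; sucrose 10.0 g/kg orally 30 min later. Glucose read by glucometer at 30-120 min. Percent activity derived from AUC versus vehicle.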

For experiment [3], the system named is Rattus norvegicus. The experiment is described as follows: Antihyperglycemic activity against sucrose-challenged streptozotocin-induced fasted Sprague-Dawley rat assessed as reduction in blood glucose at 100 mg/kg, po administered 30 mins before sucrose challenge measured after 5 hrs post sucrose dose relative to control. Type of experiment: functional. Further details: scale not given: the % may be the effect or the level left. The procedure, abridged:
(§2)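 Male Sprague Dawley rats, 160 ± 20 g, overnight fasted, given streptozotocin 45 mg/kg i.p. in citrate buffer pH 4.5. Rats at 144-270 mg/dl glucose after 48 h were used, 5-6 per group. Oral dose 100 mg/kg in 1.0% gum acacia, sucrose 2.5 g/kg 30 min later. Glucose read at 30-300 min and 24 h. Activity derived from AUC versus control.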

For experiment [4], the species on record is Mus musculus. Nature of the experiment: Antihyperglycemic activity against C57BL/KsBom db/db type 2 diabetic mouse model assessed as decrease in postprandial blood glucose level on day 3 by OGTT relative to control. Type of experiment: functional. Further details: concentration or dose not given beside the values.
Experiment [5] addresses T1, Tyrosine-protein phosphatase non-receptor type 1. Nature of the experiment: Inhibition of PTP1B assessed as residual enzyme activity in presence of Triton X-100. The procedure, abridged: as §1
In experiment [6] the test system is Rattus norvegicus. Nature of the experiment: Antihyperglycemic activity against sucrose-challenged streptozotocin-induced fasted Sprague-Dawley rat assessed as reduction in blood glucose at 100 mg/kg, po administered 30 mins before sucrose challenge measured after 24 hrs post sucrose dose relative to control. The class given is functional. Further details: scale not given: the % may be the effect or the level left. The procedure, abridged:
as §2

Experiment [7] is filed under the species Mus musculus. The experiment is described as follows: Antihyperglycemic activity against C57BL/KsBom db/db type 2 diabetic mouse model assessed as decrease in postprandial blood glucose level on day 10 by OGTT relative to control. The class given is functional. Details: scale not given: the % may be the effect or the level left. The method, boiled down:
(§3)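 Male and female C57BL/KsBom-db mice, 12e18 weeks, 40e50 g, ten used, vehicle 1.0% gum acacia. Day 6 postprandial protocol: glucose read at -0.5 and 0 h, then at 1, 2, 3, 4 and 6 h after dosing. Day 10 OGTT: overnight fast, drug given at -30 min, glucose 3 g/kg at 0 min, glucose read at 30-120 min.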

The subject of experiment [8] is Mus musculus. The experiment is described as follows: Antidyslipidemic activity in C57BL/KsBom db/db diabetic mouse assessed as reduction in plasma triglyceride level at 100 mg/kg, po. Type of experiment: functional. Further details: scale not given: the % may be the effect or the level left. The method, boiled down: (§4)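 Male and female C57BL/KsBom-db mice, 12e18 weeks, 40e50 g, ten per experiment, housed by sex at 23 °C on a 12/12 h cycle. Test drug given orally at 100 mg/kg in gum acacia (1.0%); vehicle controls received gum acacia only. Dosing ran 10 days. Effects on triglyceride, cholesterol and HDL are reported as % change.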

For experiment [9], the system named is Mus musculus. The experiment is described as follows: Antidyslipidemic activity in C57BL/KsBom db/db diabetic mouse assessed as reduction in plasma cholesterol level at 100 mg/kg, po. The class given is functional. Further details: scale not given: the % may be the effect or the level left. The method, boiled down: as §4
Experiment [10] is filed under the species Mus musculus. The experiment is described as follows: Antihyperglycemic activity against C57BL/KsBom db/db type 2 diabetic mouse model assessed as decrease in postprandial blood glucose level on day 6 by OGTT relative to control. Details: scale not given: the % may be the effect or the level left. Type of experiment: functional. The procedure, abridged: as §3

For experiment [11], the system named is Mus musculus. The experiment is described as follows: Antidyslipidemic activity in C57BL/KsBom db/db diabetic mouse assessed as increase in high-density lipoprotein cholesterol level at 100 mg/kg, po. Type of experiment: functional. The procedure, abridged: as §4

Take `CN(C)CCCOc1ccc(-c2nc3c(ccc4ccccc43)o2)cc1`: the IC50 was found to be 3.5 µM in experiment [1] and 3.52 µM in experiment [5]. The inhibition constant Ki in experiment [1] was determined as 34.1 µM; in experiment [5], 36.3 µM. In addition, the Activity in [2] was 25.2%; in experiment [3], 15.6%; in [4], 16.7%; in [6], 20.3%.
On to `CCCCN(C)CCOc1ccc(-c2nc3c(ccc4ccccc43)o2)cc1`, for which the figures for the half-inhibitory concentration (IC50) in experiment [1] and in [5] were 2.5 µM and 2.52 µM, respectively. In addition, the values for the Ki in experiment [1] and in experiment [5] were 44.4 µM and 41 µM, respectively. Besides, the Activity was determined as 35.3% in experiment [2]; 17.4% in experiment [3]; 24.1% in [7]; 22.3% in experiment [4]; 7.5% in [8]; 18.7% in experiment [6]. For the same compound, the values for the Activity in experiment [9], in [10] and in experiment [11] were 12.2%, 22.4% and 1.3%, respectively.
Regarding `CCN(CC)CCOc1ccc(-c2nc3c(ccc4ccccc43)o2)cc1`, the concentration for half-maximal inhibition (IC50) is 4.6 µM in experiment [1] and 4.55 µM in experiment [5]. For the same compound, the Ki in experiment [1] is 35 µM; in [5], 35.5 µM. Also, the Activity amounted to 21.7% in experiment [2], 11.4% in experiment [3] and 9.7% in experiment [6].
For `CCCCCCCCNCCCOc1ccc(-c2nc3c(ccc4ccccc43)o2)cc1`, the Activity in experiment [2] was found to be 15%.
Turning to `CC(=O)Oc1ccc(-c2nc3c(ccc4ccccc43)o2)cc1`, the Activity in [2] is reported as 16.8%.
As for `CCN(CC)CCCOc1ccc(-c2nc3c(ccc4ccccc43)o2)cc1`, the concentration for half-maximal inhibition (IC50) in experiment [1] was determined as 3.4 µM; in experiment [5], 3.36 µM. The inhibition constant Ki in [1] worked out at 40.5 µM; in experiment [5] it was 41 µM. In addition, the Activity in [2] was 20.5%; in [3], 11.5%; in [4], 10.8%; in [6], 13.6%.
For the compound `ClCCCOc1ccc(-c2nc3c(ccc4ccccc43)o2)cc1`, the Activity in experiment [2] is 7.4%.
`c1ccc2c(c1)ccc1oc(-c3ccc(OCCCN4CCCC4)cc3)nc12`: the Activity in experiment [2] stood at 17.2%; in experiment [3], 12.6%; in [6], 12.9%.
With `CCCCN(C)CCCOc1ccc(-c2nc3c(ccc4ccccc43)o2)cc1`, the figures for the Activity in experiment [2], in experiment [3] and in [6] were 14.7%, 7.8% and 9.2%, respectively.
For the compound `c1ccc2c(c1)ccc1oc(-c3ccc(OCCCN4CCCCC4)cc3)nc12`, the Activity in experiment [2] is 25%; in experiment [3] it was 13.4%; in experiment [6], 11.2%.
On to `c1ccc2c(c1)ccc1oc(-c3ccc(OCCN4CCCC4)cc3)nc12`, for which, in experiment [1], the concentration for half-maximal inhibition (IC50) was found to be 5.71 µM and the Ki was determined as 34.2 µM. Besides, the Activity in [2] came to 8.7%. In addition, in [5], the IC50 came out at 5.7 µM and the Ki was found to be 37 µM.
Turning to `CCOC(=O)CCCOc1ccc(-c2nc3c(ccc4ccccc43)o2)cc1`, the Activity in experiment [2] came to 9.5%.
As to `O=C(O)CCCOc1ccc(-c2nc3c(ccc4ccccc43)o2)cc1`, the Activity in experiment [2] is reported as 5.8%.
With `COc1ccc(NCCCOc2ccc(-c3nc4c(ccc5ccccc54)o3)cc2)cc1`, the Activity in experiment [2] came to 11.8%.
For `COc1ccc(Cl)cc1C(=O)NCCc1ccc(S(=O)(=O)NC(=O)NC2CCCCC2)cc1` [GLYBURIDE], the Activity in experiment [2] is 33.9%; in experiment [3], 32.8%; in experiment [4] it was 13.6%.
As for `O=C(O)COc1ccc(-c2nc3c(ccc4ccccc43)o2)cc1`, in experiment [2], the Activity came out at 4.6%.
Regarding `Cc1ccc(S(=O)(=O)NC(=O)NN2CC3CCCC3C2)cc1` (configuration not stated) [GLICLAZIDE], the Activity in experiment [2] amounted to 44.8%; in experiment [3], 27.7%; in experiment [4], 17.4%.
Regarding `CN(C)C(=N)NC(=N)N` [METFORMIN], the Activity is listed as 12.9% in experiment [2], 11.2% in experiment [4] and 20.2% in [6].
Turning to `CN(C)CCOc1ccc(-c2nc3c(ccc4ccccc43)o2)cc1`, the IC50 in [1] turned out to be 3.51 µM; in experiment [5], 3.56 µM. The Ki in experiment [1] was determined as 25.1 µM; in experiment [5], 28.7 µM. Also, the Activity came out at 35.9% in experiment [2]; 27.9% in [3]; 23.6% in experiment [7]; 18.9% in [4]; 10.5% in experiment [8]; 25.7% in experiment [6]. The Activity stood at 17.6% in experiment [9], 21.4% in experiment [10] and 3% in experiment [11].
In the case of `c1ccc2c(c1)ccc1oc(-c3ccc(OCCN4CCCCC4)cc3)nc12`, the values for the half-inhibitory concentration (IC50) in [1] and in experiment [5] were 1.9 µM and 1.86 µM, respectively. The values for the Ki in [1] and in [5] were 27.5 µM and 27.1 µM, respectively. The Activity in experiment [2] is reported as 26.9%; in experiment [3] it was 16.4%; in [4], 10.4%; in experiment [6], 15.7%.
`Cc1ccc(NCCCOc2ccc(-c3nc4c(ccc5ccccc54)o3)cc2)cc1`: the Activity in experiment [2] is given as 17.2%; in [3], 14.6%; in experiment [6] it was 15.2%.
For `CCOC(=O)COc1ccc(-c2nc3c(ccc4ccccc43)o2)cc1`, the Activity in [2] is reported as 11.4%.
Consider `Oc1ccc(-c2nc3c(ccc4ccccc43)o2)cc1`, for which the Activity in experiment [2] is reported as 10.8%.

Usually IC50 stands for the concentration that inhibits the measured activity by half. Usually Ki stands for the dissociation constant of the complex between target and ligand, obtained from inhibition or displacement.

The values above are taken from ChEMBL document CHEMBL1154485, “Novel 2-aryl-naphtho[1,2-d]oxazole derivatives as potential PTP-1B inhibitors showing antihyperglycemic activities” (Eur J Med Chem, 2009).
